Activity calls are given as the source filed them. The calls are words filed in the database; no cut-off is given here.
Legend:
[1] = tested on: HBL-100; test: Cell cycle arrest in human HBL100 cells assessed as accumulation at G0/G1 phase at 1 to 2 uM after 24 hrs using propidium iodide staining by flow cytometry; assay type: functional, cell-based
In short: (§1)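 Cells were seeded at 2.5–5 × 10^5 per well. After 24 h they were dosed at 1, 2, 3 and 5 for 24 h, then trypsinized and fixed overnight in ice-cold 70% ethanol at −20 °C. Samples were RNase-treated for 30 min at 37 °C in the dark and stained with propidium iodide. DNA content was read by flow cytometry on 25,000 cells/sample, giving sub-G1, G0/G1, S and G2/M fractions.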

[2] = tested on: A2780; test: Antiproliferative activity against human A2780 cells after 48 hrs by sulforhodamine B assay; assay type: functional; conditions: A2780, 48 h
In short: (§2)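 SRB assay in RPMI 1640 with 5% heat-inactivated FCS and 2 mM L-glutamine at 37 °C. Seeding was 15,000 cells/well for WiDr, T-47D and HeLa, and 10,000 for A2780, SW1573 and HBL-100. Compound was added on day 1 from DMSO stock (400× top final; 0.25% v/v DMSO control), in triplicate dilutions over 1–100, for 48 h. Cells were fixed with cold 50% TCA for 60 min at 4 °C and read at OD 492 nm. Percentage growth was calculated from T0 and end OD by NCI formulas, as means ± SD of 3–5 experiments.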

[3] = tested on: HBL-100; test: Antiproliferative activity against human HBL100 cells after 48 hrs by sulforhodamine B assay; assay type: functional; conditions: HBL-100, 48 h; in short: as §2
[4] = tested on: HeLa; test: Antiproliferative activity against human HeLa cells after 48 hrs by sulforhodamine B assay; assay type: functional; in short: as §2
[5] = tested on: SW1573; test: Antiproliferative activity against human SW1573 cells after 48 hrs by sulforhodamine B assay; assay type: functional; conditions: SW1573, 48 h; in short: as §2
[6] = tested on: T47D; test: Antiproliferative activity against human T47D cells after 48 hrs by sulforhodamine B assay; assay type: functional; in short: as §2
[7] = tested on: WiDr; test: Antiproliferative activity against human WiDr cells after 48 hrs by sulforhodamine B assay; assay type: functional; in short: as §2
[8] = tested on: SW1573; test: Cell cycle arrest in human SW1573 cells assessed as accumulation at G0/G1 phase at 1 to 2 uM after 24 hrs using propidium iodide staining by flow cytometry; assay type: functional, cell-based; in short: as §1
[9] = tested on: HBL-100; test: Cell cycle arrest in human HBL100 cells assessed as accumulation at S phase at 1 to 2 uM after 24 hrs using propidium iodide staining by flow cytometry; assay type: functional, cell-based; in short: as §1
[10] = tested on: SW1573; test: Cell cycle arrest in human SW1573 cells assessed as accumulation at S phase at 1 to 2 uM after 24 hrs using propidium iodide staining by flow cytometry; assay type: functional, cell-based; in short: as §1
[11] = tested on: HBL-100; test: Cell cycle arrest in human HBL100 cells assessed as accumulation at sub G1 phase at 3 to 5 uM after 24 hrs using propidium iodide staining by flow cytometry; assay type: functional, cell-based; in short: as §1
[12] = tested on: SW1573; test: Cell cycle arrest in human SW1573 cells assessed as accumulation at sub G1 phase at 3 to 5 uM after 24 hrs using propidium iodide staining by flow cytometry; assay type: functional, cell-based; in short: as §1
[13] = tested on: HeLa; test: Induction of apoptosis in human HeLa cells assessed as early apoptotic cells at 3 uM after 24 hrs using FITC-conjugated annexin V and propidium iodide staining by flow cytometry; assay type: functional
In short: (§3)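 Cells were seeded at 0.25–0.5 × 10^6. After 24 h they were exposed to drug for 24 h, then kept in drug-free medium for a further 24 h. About 10,000 events were read (488/525 and 488/675 nm). Early apoptosis was AnnexinV+/PI−; late apoptosis was AnnexinV+/PI+.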

[14] = tested on: HeLa; test: Induction of apoptosis in human HeLa cells assessed as late apoptotic cells at 3 uM after 24 hrs using FITC-conjugated annexin V and propidium iodide staining by flow cytometry; assay type: functional; in short: as §3
[15] = tested on: WiDr; test: Induction of apoptosis in human WiDr cells assessed as early apoptotic cells at 3 uM after 24 hrs using FITC-conjugated annexin V and propidium iodide staining by flow cytometry; assay type: functional; in short: as §3
[16] = tested on: WiDr; test: Induction of apoptosis in human WiDr cells assessed as late apoptotic cells at 3 uM after 24 hrs using FITC-conjugated annexin V and propidium iodide staining by flow cytometry; assay type: functional; in short: as §3
[17] = tested on: HeLa; test: Decrease in cyclin D1 expression in human HeLa cells at 10 uM by Western blot analysis; assay type: functional, cell-based; conditions: TDE = time-dependent effect
In short: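 HeLa cells were treated for 12 and 24 h, then lysed on ice in Tris pH 8.0/NaCl/NP-40/SDS/EDTA buffer with protease and phosphatase inhibitors, and cleared at 10,000 g. Proteins were run by SDS–PAGE and transferred to PVDF. Blots were probed with anti-cyclin D1, followed by HRP secondary for 30 min. Bands were detected by luminol chemiluminescence with p-iodophenol enhancement.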

GI50 [2]	GI50 [4]	GI50 [5]	GI50 [6]	SMILES	Activity [1]	GI50 [3]	GI50 [7]	Activity [8]	Activity [9]	Activity [10]	Activity [11]	Activity [12]	Activity [13]	Activity [14]	Activity [15]	Activity [16]	Activity [17]
1.59 µM	1.86 µM	0.59 µM	1.46 µM	CC(=O)O[C@@H]1OC=C[C@@H]2[C@H]1[C@@H](C)C[C@H]2O[Si](c1ccccc1)(c1ccccc1)C(C)(C)C	Active	0.5 µM	1.26 µM	Active	inactive	inactive	Active	Active	18%	25%	33%	3.7%	tde
1.24 µM	1.68 µM	0.43 µM	1.62 µM	CC(=O)O[C@H]1OC=C[C@H]2[C@@H]1[C@H](C)C[C@H]2O[Si](c1ccccc1)(c1ccccc1)C(C)(C)C	–	0.38 µM	1.13 µM	–	–	–	–	–	18%	12%	23%	2.4%	–
> 100 µM	> 100 µM	> 100 µM	> 100 µM	OC[C@H]1O[C@@H](O[C@@H]2OC=C[C@H]3[C@H](O)[C@@H]4O[C@]4(CO)[C@@H]23)[C@H](O)[C@@H](O)[C@@H]1O [CATALPOL]	–	> 100 µM	> 100 µM	–	–	–	–	–	–	–	–	–	–
